Data published in ChEMBL document CHEMBL4052624, “Metallo-β-lactamase inhibitors by bioisosteric replacement: Preparation, activity and binding” (Eur J Med Chem, 2017).
pIC50: −log10 of the molar value. ≈ marks a conversion by molar mass, not a printed value. Calls of active or inactive are those of the source. No cut-off for these calls is given here.

Tests used:
Beta-lactamase VIM-2 [1] = target: T1, Beta-lactamase VIM-2 (Pseudomonas aeruginosa, UniProt Q9K2N0); assay: Inhibition of Pseudomonas aeruginosa VIM-2 expressed in Escherichia coli NCB326-1B2 using nitrocefin as substrate after 5 mins by spectrophotometric analysis
Beta-lactamase VIM-2 [2] = target: T1, Beta-lactamase VIM-2; assay: Inhibition of Pseudomonas aeruginosa 301-5473 6His-tagged VIM-2 (V27 to E268 residues) expressed in Escherichia coli BL21 Star(DE3) pLysS using nitrocefin as substrate preincubated for 5 mins followed by substrate addition by spectrophotometric analysis
In short: (§1)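 Purified VIM-2 and GIM-1 were each used at 10 nM in 50 mM HEPES pH 7.2 with ZnCl₂ and BSA. Each enzyme was preincubated with inhibitor at 25 °C for 5 min, using sixteen concentrations in a 2-fold series. Nitrocefin was then added and the absorbance rise at 482 nm was read. Initial velocities, measured in triplicate, were fitted to log[inhibitor] vs response curves to give IC50. Line 3 is the ratio of the two IC50s.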

[3] = Inhibition of Klebsiella pneumoniae 6His-tagged NDM1 (G36 to R280 residues) expressed in Escherichia coli BL21 Star(DE3) pLysS using imipenem as substrate preincubated for 5 mins followed by substrate addition by spectrophotometric analysis; conditions: for pIC50: read-out: IC50
In short: (§2)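 His-tagged enzyme, TEV-cleaved, ~95% pure by SDS-PAGE. 10 nM enzyme with 16 inhibitor concentrations in a 2-fold series, in 50 mM HEPES pH 7.2 with ZnCl2 and BSA, preincubated 5 min at 25 °C. Then 100 µM substrate added: imipenem for NDM-1 read at 260 nm, nitrocefin for GIM-1 read at 482 nm. Initial rates in triplicate, fitted to a log[inhibitor] dose–response curve for IC50.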

Klebsiella pneumoniae [4] = assay: Inhibition of Klebsiella pneumoniae NDM1 expressed in Escherichia coli SNO3 whole cells using imipenem as substrate at 250 uM preincubated for 20 mins followed by substrate addition measured every min up to 60 mins by spectrophotometric analysis relative to control
In short: (§3)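 β-lactamase-negative E. coli SNO3 carrying blaVIM-2, blaGIM-1 or blaNDM-1 in pET26b(+). Hydrolysis of the reporter substrate followed as the initial slope over up to 60 min. Percent inhibition calculated from slopes relative to a no-inhibitor control; EDTA used as positive control.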

[5] = target: Beta-lactamase VIM-2 (Pseudomonas aeruginosa) (UniProt Q9K2N0); assay: Inhibition of Pseudomonas aeruginosa 301-5473 VIM-2 expressed in Escherichia coli SNO3 whole cells using nitrocefin as substrate at 250 uM preincubated for 20 mins followed by substrate addition measured every min up to 60 mins by spectrophotometric analysis relative to control; in short: as §3
GIM-1 protein = GIM-1 protein (Pseudomonas aeruginosa, UniProt Q704V1); assay: Inhibition of Pseudomonas aeruginosa 6His-tagged GIM-1 (Q19 to D250 residues) expressed in Escherichia coli BL21 Star(DE3) pLysS using nitrocefin as substrate preincubated for 5 mins followed by substrate addition by spectrophotometric analysis; conditions: for pIC50: read-out: IC50; in short: as §2
[6] = target: GIM-1 protein (Pseudomonas aeruginosa) (UniProt Q704V1); assay: Inhibition of Pseudomonas aeruginosa GIM-1 expressed in Escherichia coli SNO3 whole cells using nitrocefin as substrate at 250 uM preincubated for 20 mins followed by substrate addition measured every min up to 60 mins by spectrophotometric analysis relative to control; in short: as §3
[7] = target: Beta-lactamase VIM-2 (Pseudomonas aeruginosa) (UniProt Q9K2N0); assay: Inhibition of VIM-2 in Pseudomonas aeruginosa K34-7 assessed as potentiation of meropenem-induced antimicrobial activity by measuring meropenem MIC at 125 uM after 20 hrs (reference value: 32 to 64 mg/L)
Klebsiella pneumoniae [8] = assay: Inhibition of NDM-1 in Klebsiella pneumoniae K66-45 assessed as potentiation of meropenem-induced antimicrobial activity by measuring meropenem MIC at 125 uM after 20 hrs (reference value: 32 to 64 mg/L)
Klebsiella pneumoniae [9] = assay: Growth inhibition of Klebsiella pneumoniae K66-45 after 20 hrs
Pseudomonas aeruginosa [10] = assay: Growth inhibition of Pseudomonas aeruginosa K34-7 after 20 hrs
Escherichia coli [11] = assay: Inhibition of VIM-29 in Escherichia coli 50639799 assessed as potentiation of meropenem-induced antimicrobial activity by measuring meropenem MIC at 125 uM after 20 hrs (reference value: 8 to 32 mg/L)
Escherichia coli [12] = assay: Growth inhibition of Escherichia coli 50639799 after 20 hrs
[13] = Selectivity ratio of IC50 for Pseudomonas aeruginosa 6His-tagged GIM-1 (Q19 to D250 residues) expressed in Escherichia coli BL21 Star(DE3) pLysS to IC50 for Klebsiella pneumoniae 6His-tagged NDM1 (G36 to R280 residues) expressed in Escherichia coli BL21 Star(DE3) pLysS
Pseudomonas aeruginosa [14] = assay: Selectivity ratio of IC50 for Pseudomonas aeruginosa 6His-tagged GIM-1 (Q19 to D250 residues) expressed in Escherichia coli BL21 Star(DE3) pLysS to IC50 for Pseudomonas aeruginosa 301-5473 6His-tagged VIM-2 (V27 to E268 residues) expressed in Escherichia coli BL21 Star(DE3) pLysS
Pseudomonas aeruginosa [15] = assay: Selectivity ratio of IC50 for Pseudomonas aeruginosa 301-5473 6His-tagged VIM-2 (V27 to E268 residues) expressed in Escherichia coli BL21 Star(DE3) pLysS to IC50 for Pseudomonas aeruginosa 6His-tagged GIM-1 (Q19 to D250 residues) expressed in Escherichia coli BL21 Star(DE3) pLysS; in short: as §1

Sequence of GIM-1 protein (Pseudomonas aeruginosa) (Q704V1 as listed by the source): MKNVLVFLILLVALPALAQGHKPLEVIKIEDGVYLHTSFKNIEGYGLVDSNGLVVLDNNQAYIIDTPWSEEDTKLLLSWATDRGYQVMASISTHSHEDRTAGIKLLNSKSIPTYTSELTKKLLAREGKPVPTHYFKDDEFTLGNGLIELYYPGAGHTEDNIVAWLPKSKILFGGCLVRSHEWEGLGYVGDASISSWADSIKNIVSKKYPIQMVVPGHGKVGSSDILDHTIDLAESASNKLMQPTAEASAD
Sequence of GIM-1 protein (Q704V1 whole entry, the tested form may be a part): as the sequence (Q704V1 as listed by the source) above

Compound	pIC50 (Beta-lactamase VIM-2 [1])	pIC50 (Beta-lactamase VIM-2 [2])	pIC50 [3]	inhibition (Klebsiella pneumoniae [4])	inhibition [5]	pIC50 (GIM-1 protein)	inhibition [6]	MIC [7]	MIC (Klebsiella pneumoniae [8])	MIC (Klebsiella pneumoniae [9])	MIC (Pseudomonas aeruginosa [10])	MIC (Escherichia coli [11])	MIC (Escherichia coli [12])	Ratio IC50 [13]	Ratio IC50 (Pseudomonas aeruginosa [14])	IC50 [3]	IC50 (GIM-1 protein)	Ratio IC50 (Pseudomonas aeruginosa [15])
O=C(O)C(CS)CCCCc1ccccc1 (configuration not stated)	5.96	5.54	4.25															
O=P(O)(O)C(CO)CCCCc1ccccc1 (configuration not stated)		5.35	3.90	4%	88%	< 5.00	14%											
CC(=O)SCC(CCCc1ccccc1)c1nnn[nH]1 (configuration not stated)		4.38	3.84		77%	3.79	20%											
O=P(O)(O)C(CO)CCCc1ccccc1 (configuration not stated)		4.47	4.11		66%	< 5.00	16%											
CCOP(=O)(OCC)C(CO)CCCCc1ccccc1 (configuration not stated)		< 5.00	< 5.00	1%	inactive	3.55	4%											
CCOP(=O)(OCC)C(CCCCc1ccccc1)CSC(C)=O (configuration not stated)		4.70		inactive	12%	4.89	25%											
SCC(CCCc1ccccc1)c1nnn[nH]1 (configuration not stated)		4.55	4.92	16%	67%	4.17	25%											
CCOP(=O)(OCC)C(CS)CCCc1ccccc1 (configuration not stated)		6.42	5.74	62%	79%	6.51	48%	32 µg/mL	32 µg/mL	> 500 µg/mL	> 500 µg/mL	8 µg/mL						
CC(=O)SCC(CCCc1ccccc1)P(=O)(O)O (configuration not stated)		5.33	5.18	38%	95%	4.59	37%	32 µg/mL	32 µg/mL	> 500 µg/mL	> 500 µg/mL	1 µg/mL	> 1000 µg/mL					
CCOP(=O)(OCC)C(CO)CCc1ccccc1 (configuration not stated)		< 5.00	< 5.00			< 5.00												
CC(=O)SCC(CCc1ccccc1)P(=O)(O)O (configuration not stated)		5.64	5.54	39%	94%	4.92	40%											
O=P(O)(O)C(CS)CCCCc1ccccc1 (configuration not stated)		5.07	5.07	42%	94%	4.80	31%							2 to 4	2 to 4			
CCOP(=O)(OCC)C(CO)CCCc1ccccc1 (configuration not stated)		< 5.00	< 5.00	inactive	inactive	< 5.00	inactive											
CCOP(=O)(OCC)C(CS)CCCCc1ccccc1 (configuration not stated)		5.78														Nd(Insoluble)	Nd(Insoluble)	
CCOP(=O)(OCC)C(CCc1ccccc1)CSC(C)=O (configuration not stated)		3.88		inactive	17%	4.74	25%											
CCOP(=O)(OCC)C(CCCc1ccccc1)CSC(C)=O (configuration not stated)		4.47		inactive	14%	4.59	21%	32 µg/mL	64 µg/mL	> 1000 µg/mL	> 1000 µg/mL	4 to 8 µg/mL	> 1000 µg/mL					
CC(=O)SCC(Cc1ccccc1)c1nnn[nH]1 (configuration not stated)		4.17	4.09	32%	76%	3.69	55%											
CC(=O)SCC(CCCCc1ccccc1)P(=O)(O)O (configuration not stated)		5.74	5.60	37%	97%	4.70	50%	32 µg/mL	32 µg/mL	> 500 µg/mL	> 500 µg/mL	2 µg/mL						
O=P(O)(O)C(CS)CCc1ccccc1 (configuration not stated)		5.11	5.23	42%	92%	4.64	37%	32 µg/mL	32 µg/mL	> 500 µg/mL	> 500 µg/mL	4 µg/mL		2 to 4	2 to 4			
O=P(O)(O)C(CO)CCc1ccccc1 (configuration not stated)		4.46 to 4.57	4.23	3.75%	61%	4.00	23%											
CCOP(=O)(OCC)C(CS)CCc1ccccc1 (configuration not stated)		6.05	5.66	33%	78%	6.74	64%	32 µg/mL	32 µg/mL	> 500 µg/mL	> 500 µg/mL	8 µg/mL						5
c1ccc(CCCC(CSC2CCCCC2)c2nnn[nH]2)cc1 (configuration not stated)		5.30	5.00	inactive	73%	3.79 to 4.44	8%											
O=P(O)(O)C(CS)CCCc1ccccc1 (configuration not stated)		4.48	5.15	45%	95%	4.55	46%	32 µg/mL	32 µg/mL	1000 µg/mL (≈ 3840 µM)	1000 µg/mL (≈ 3840 µM)	1 µg/mL	> 1000 µg/mL					
